Our source for the yeast fitness values is the RNAGym collection of RNA variant scans (doi:10.1126/science.aae0568).

B1: tRNA (parent)
chain: GUUCCGUUGGCGUAAUGGUAACGCGUCUCCCUCCUAAGGAGAAGACUGCGGGUUCGAGUCCCGUACGGAACG

Fewer inactive variants are shown than the library holds.

This data set covers variants of B1. Briefly: yeast fitness relative to wild type (ratio to wild type); higher = fitter; tRNA-Arg(CCU), competitive growth, 37 C, YPD. Summed up: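 Genotype frequency changes were the basis for Darwinian fitness relative to wild type. The frequencies came from 100-nucleotide paired-end sequencing of gene amplicons from the start population and each end population of pooled yeast strains with tRNA-Arg(CCU) gene variants at the native locus. Competition ran in YPD at 37°C for 24 hours in six replicates, genotypes needed ≥ 100 starting reads, and estimates < 0.5 were set to 0.5.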
In the case of C27G U28G A36G U64C, the yeast fitness is no more than 0.5.

In the case of C27U A42U A43U U47C, the yeast fitness was found to be 0.577.

Turning to U26G G50C A57G, the yeast fitness was found to be 0.529.

For the variant U26C C33G A36G A42C C49G G58C C62G, the yeast fitness is no more than 0.5.

Regarding U26C A36C A45G U54C, the yeast fitness is no more than 0.5.

In the case of C27G C34U A43C A57U G58A C62G, the yeast fitness was no more than 0.5.

Regarding C27U G52A, the yeast fitness was 0.7.

Turning to C27U G52C, the yeast fitness came out at 0.7.

Consider C27U A37U G67A, for which the yeast fitness was no more than 0.5.

For the variant C27A A36C A42U, the yeast fitness was no more than 0.5.

Consider U26G C27A, for which the yeast fitness was determined as 0.647.

With U26A G58U, the yeast fitness was 1.03.

Regarding U26A G58C, the yeast fitness was found to be 0.98.

In the case of C27A A36U A37U G48C C61U, the yeast fitness was no more than 0.5.

With C27A U32A U59C, the yeast fitness is no more than 0.5.

Consider U26G C46G C61U, for which the yeast fitness is 0.824.

As for C27U A45C G48A A57U G67A, the yeast fitness is no more than 0.5.

Turning to C27U A43G C46G A69C, the yeast fitness was no more than 0.5.

On to U26G A37C G38A A42G G44C A45G C49U A65U, for which the yeast fitness was no more than 0.5.

For C27G C61U, the yeast fitness came out at 0.594.

As for C27U A43U, the yeast fitness was 1.06.

Consider U28A C34U A37U A45U A57G C61U, for which the yeast fitness is no more than 0.5.

Take C27A A57C C66U: the yeast fitness stood at 0.538.

For the variant C27G A40G G48A A57C U64A, the yeast fitness was no more than 0.5.

As to U26G C33G U35A C55U A65C, the yeast fitness was no more than 0.5.

With U26A U28A C31U G63C, the yeast fitness was no more than 0.5.

U26C C61U: the yeast fitness was 0.956.

As to C27A A45U G52A, the yeast fitness is no more than 0.5.

C27U C31U C55U: the yeast fitness came out at 0.643.

Turning to U26C A43C, the yeast fitness amounted to 0.952.

As to U26C A43G, the yeast fitness was found to be 1.01.

Regarding C27U C34U A69U, the yeast fitness amounted to 0.528.

Consider U26C C27U C62U, for which the yeast fitness is 0.754.

U28A A36U C61A A69U: the yeast fitness is no more than 0.5.

Regarding U28A C31G G48A G51C C55G, the yeast fitness was determined as 0.523.

As to U26G U28A A43G C49U C61U G67A, the yeast fitness was no more than 0.5.

Turning to U26C C30U C46A U47G G50A, the yeast fitness is no more than 0.5.

For U26A C29G A43G A45U A65U, the yeast fitness was no more than 0.5.

For C27U G48A, the yeast fitness amounted to 1.1.

Consider U28A A40U C61A G68A, for which the yeast fitness was no more than 0.5.

With U26G A37U G51A, the yeast fitness is no more than 0.5.

For C27U G39A G68U, the yeast fitness amounted to 0.54.

As to U26C A42G, the yeast fitness was determined as 1.08.

As for C27G A42U U53C, the yeast fitness is no more than 0.5.

Turning to U26G G52A, the yeast fitness amounted to 0.816.

For C27U G38A C55A, the yeast fitness is no more than 0.5.

As to U26C A45G, the yeast fitness was found to be 0.966.

As to U28A C34U A40U A45U C60A, the yeast fitness is 0.706.

Regarding C27G U28A C61U A65U A70U, the yeast fitness was no more than 0.5.

With C27U G38C A40C A42C, the yeast fitness is no more than 0.5.

As to C27G U32A C34A C55A, the yeast fitness was no more than 0.5.

Regarding U26A G38C U47A C49A, the yeast fitness was no more than 0.5.

As for C27G A36C C46U G51C, the yeast fitness came to 0.54.

With U26C A40G C66U, the yeast fitness came to 0.563.

For the variant U26A C49U, the yeast fitness amounted to 0.865.

As for U26A C49G, the yeast fitness turned out to be 0.616.

For C27U C31G A40G, the yeast fitness is no more than 0.5.

As for C27A G58C, the yeast fitness came out at 1.13.

As for C27G A43C C60G, the yeast fitness was no more than 0.5.

Consider C27A C31G G50A, for which the yeast fitness was 0.661.

Turning to U28A C33G A36U A40G A70G, the yeast fitness is no more than 0.5.

Take U28A C30U: the yeast fitness came out at 0.667.

For the variant C27A G38C G51C A69U, the yeast fitness was no more than 0.5.

With C27A U32G G51A G56C A70G, the yeast fitness is no more than 0.5.

For U26A G50U, the yeast fitness was determined as 0.805.

Turning to C27U A36G, the yeast fitness is 0.85.

Regarding C27G A45U, the yeast fitness amounted to 0.656.

With U26C C34U, the yeast fitness stood at 0.716.

For C27G C61U A69U, the yeast fitness was determined as 0.532.

As for C27A U59C A69U, the yeast fitness is 0.713.

As to U26C A36G A69C, the yeast fitness came to 0.736.

Turning to C27A C29U G48A G68C, the yeast fitness was no more than 0.5.

Take U28A A69U: the yeast fitness turned out to be 0.749.

On to C27G U32G A42C C66U, for which the yeast fitness is no more than 0.5.

On to C27G C30U G56A, for which the yeast fitness is no more than 0.5.

As for C27A C46A A69G, the yeast fitness came out at 0.582.

On to C27A C61G C66U A69U, for which the yeast fitness was no more than 0.5.

As to U26C A43U G50A G68A, the yeast fitness is no more than 0.5.

As to U26G G48A, the yeast fitness was 1.08.

As to U26G G48C, the yeast fitness was 0.805.

As to C27U C30U A42C C55U A70G, the yeast fitness is no more than 0.5.

Regarding U28A A45G A69C, the yeast fitness is no more than 0.5.

As for U26A C49G G67C, the yeast fitness was no more than 0.5.

Turning to C27G A70U, the yeast fitness was determined as 0.74.

On to U26G C30G, for which the yeast fitness was 0.6.

With U26A U59C C66U, the yeast fitness was found to be 0.564.

Consider C27G C33G C60U C61G, for which the yeast fitness is 0.503.

Turning to C27U C61U, the yeast fitness was 1.01.

Regarding C27G C30U G67A A70G, the yeast fitness is no more than 0.5.

With U26A G56A, the yeast fitness came out at 1.02.

Turning to U26A C46G, the yeast fitness turned out to be 0.973.

With U26C C30G A43U G50A, the yeast fitness was no more than 0.5.

As to U26C C62A, the yeast fitness stood at 0.762.

Take U26C C27U U54G G56A: the yeast fitness was found to be 0.54.

With U26C G50A, the yeast fitness is 0.932.

In the case of U28A C33G C49G G50U, the yeast fitness was no more than 0.5.

Turning to U26A C31G A37G G63A, the yeast fitness is no more than 0.5.

As to U26A G52A, the yeast fitness was found to be 0.666.

As to C27U U28A A37G C49U A57C G58C, the yeast fitness was 0.683.

As for U26G G48A A57U, the yeast fitness is 0.598.

For the variant U28A C34U G41C G51A U53A U59C A70U, the yeast fitness is no more than 0.5.

As to C27A C31A G52A G58C, the yeast fitness was no more than 0.5.

Consider C27U A57G C60U, for which the yeast fitness was no more than 0.5.

With U28A C31U, the yeast fitness was 0.7.

As for C27A A65U, the yeast fitness came out at 0.678.

With C27G G52A, the yeast fitness was determined as 0.941.

For C27A G39C C55G A65U, the yeast fitness is no more than 0.5.

On to C27U C29G, for which the yeast fitness is 0.58.

Take U26C C30G G67C: the yeast fitness is no more than 0.5.

Take C27A G39C C46A: the yeast fitness is no more than 0.5.

As to C27G U28A C30G C31U, the yeast fitness stood at 0.51.

As to C27G A65C A70C, the yeast fitness was found to be 0.53.

As for C27G A37G U64A, the yeast fitness was no more than 0.5.

For the variant U26G C66U, the yeast fitness came to 0.862.

Consider U26A C31A A45U, for which the yeast fitness came out at 0.563.

On to C27A A37U A70U, for which the yeast fitness stood at 0.548.

On to C27U C31U G52C U59G, for which the yeast fitness was no more than 0.5.

Turning to C27U C29G C31A, the yeast fitness is no more than 0.5.

As for U26A C30A, the yeast fitness came out at 0.768.

Take U26A C46U G50C U54A: the yeast fitness came to 0.579.

As for U26A C27A U54C, the yeast fitness was no more than 0.5.

Turning to C27U C29U C55A G58A, the yeast fitness is no more than 0.5.

For the variant U26C C60G, the yeast fitness is 0.642.

Regarding U26A G58C C62U, the yeast fitness was found to be 0.659.

For the variant C27G C31A A57U, the yeast fitness is 0.573.

Regarding U26C C27U U59C, the yeast fitness came to 0.702.

For the variant C27U U28C C49U U54A A57C U59C, the yeast fitness turned out to be 0.706.

Turning to U26A G38C G58C U64A, the yeast fitness was no more than 0.5.

Take C27A G39A A57G: the yeast fitness was no more than 0.5.

In the case of C27A U28C C29G C61A, the yeast fitness is 0.664.

C27G G44C A45G: the yeast fitness amounted to 0.53.

For the variant U26A C66A A70U, the yeast fitness was no more than 0.5.

For C27G U64C, the yeast fitness is 0.693.

C27U C46A A57C: the yeast fitness is 0.726.

As to C27U G48C A57C, the yeast fitness was no more than 0.5.

Take U26C A45G A69U: the yeast fitness worked out at 0.647.

In the case of C27G G58A, the yeast fitness turned out to be 0.698.

In the case of C27U U28G C31A G58C, the yeast fitness is no more than 0.5.

As to C27G G44C, the yeast fitness worked out at 0.569.

As for U26G C46A, the yeast fitness turned out to be 0.949.

In the case of U26C G41C C61G A69C, the yeast fitness was no more than 0.5.

Regarding C27G C30U U32C G51C U64A, the yeast fitness is no more than 0.5.

For U26G C33G G50C, the yeast fitness is no more than 0.5.

For the variant U26A C49U A57U, the yeast fitness was no more than 0.5.

Take C27G C49U A65C: the yeast fitness was no more than 0.5.

C27U C49G: the yeast fitness stood at 0.916.

In the case of C27U G41C A65C, the yeast fitness was 0.588.

Consider U26A C46G C61U, for which the yeast fitness worked out at 0.699.

In the case of C27U C33G C34G G44A G50A G52A, the yeast fitness came out at 0.558.

As for C27G A42G A57G U59G, the yeast fitness was no more than 0.5.

In the case of C27U U54G A65C, the yeast fitness was no more than 0.5.

On to C27G U28A A65U, for which the yeast fitness was no more than 0.5.

C27A U35A A43U: the yeast fitness was no more than 0.5.

Regarding C27U A40G U64A, the yeast fitness is no more than 0.5.

As to C27U A40G U64C, the yeast fitness was determined as 0.602.

As to C27A A37U C49U C55U C60G A65C, the yeast fitness is no more than 0.5.

With U26A C30U A42C C46U A65G, the yeast fitness came to 0.859.

With C27U G51C U59C, the yeast fitness was no more than 0.5.

Take U26C U53C A57U C66G: the yeast fitness was no more than 0.5.

Take C27G A40C C60U: the yeast fitness was no more than 0.5.

Turning to C27U C30U C34G A37C A69C, the yeast fitness was no more than 0.5.

Turning to C27U C46U G48A A70C, the yeast fitness is 0.669.

On to C27G A42U G48A, for which the yeast fitness is no more than 0.5.

As for U26C C29G A43U, the yeast fitness was no more than 0.5.

U26C C27A: the yeast fitness is 0.859.

C27G U59C C66G: the yeast fitness is no more than 0.5.

For U26G G67C, the yeast fitness was determined as 0.644.
